In brackets after ≈: the same amount, converted by molar mass. Activity calls are given as the source filed them. The rule behind the calls is not given here.
Key:
Acinetobacter baumannii = experiment: Antibacterial activity against Acinetobacter baumannii ATCC 19606 by microdilution method; format: functional
Outline: (§1)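 Broth microdilution MIC against the named bacterial strain, reported in μg/mL; each determination run at least in duplicate.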

Candida albicans [1] = experiment: Antifungal activity against azole-resistant Candida albicans ATCC 90819 after 48 hrs by microbroth dilution method; format: functional; settings: ATCC 90819, 48 h
Outline: (§2)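 Yeast MIC by broth microdilution, run in duplicate. The aminoglycoside compounds are read as MIC-0 (complete inhibition). Azoles are read as MIC-2 (50% inhibition).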

[2] = test system: Mycobacterium tuberculosis; experiment: Activity of Mycobacterium tuberculosis AAC(2')-1c assessed as compound acetylation activity by Ellman's method
Salmonella enterica = experiment: Antibacterial activity against Salmonella enterica ATCC 14028 by microdilution method; format: functional; outline: as §1
Candida albicans [3] = experiment: Antifungal activity against azole-resistant Candida albicans MYA-1003 after 48 hrs by microbroth dilution method; format: functional; settings: MYA-1003, 48 h; outline: as §2
Staphylococcus aureus [4] = experiment: Antibacterial activity against methicillin-resistant Staphylococcus aureus by microdilution method; format: functional
Outline: (§3)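 Broth microdilution MIC, in μg/mL, against a panel of Gram-positive and Gram-negative strains. Run at least in duplicate.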

Candida albicans [5] = experiment: Antifungal activity against azole-susceptible Candida albicans ATCC MYA-2876 after 48 hrs by microbroth dilution method; format: functional; settings: ATCC MYA-2876, 48 h; outline: as §2
Listeria monocytogenes = experiment: Antibacterial activity against Listeria monocytogenes ATCC 19115 by microdilution method; format: functional; outline: as §1
Pseudomonas aeruginosa = experiment: Antibacterial activity against Pseudomonas aeruginosa ATCC 27853 by microdilution method; format: functional; outline: as §1
Aspergillus nidulans = experiment: Antifungal activity against Aspergillus nidulans ATCC 38163 after 48 hrs by microbroth dilution method; format: functional; settings: ATCC 38163, 48 h
Outline: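 Filamentous fungus MIC by broth microdilution, run in duplicate. All compounds are read as MIC-0 (complete inhibition).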

[6] = test system: Bacillus subtilis subsp. subtilis str. 168; experiment: Activity of Bacillus subtilis 168 APH(2'')-1a assessed as compound phosphorylation activity by Ellman's method
Bacillus subtilis = experiment: Antibacterial activity against Bacillus subtilis 168 by microdilution method; format: functional; settings: subsp. subtilis str. 168; outline: as §1
Candida albicans [7] = experiment: Antifungal activity against azole-resistant Candida albicans MYA-1237 after 48 hrs by microbroth dilution method; format: functional; settings: MYA-1237, 48 h; outline: as §2
A549 = experiment: Cytotoxicity against human A549 cells after 24 hrs by resazurin assay; format: cell-based; settings: human, a549, 24 h
[8] = Hemolytic activity against mouse RBC at 100 to 500 ug/ml after 60 mins; format: ADME, cell-based; settings: erythrocyte, 1 h
Staphylococcus aureus [9] = experiment: Antibacterial activity against Staphylococcus aureus NRS383 (USA 200) by microdilution method; format: functional; outline: as §1
[10] = test system: Mycobacterium tuberculosis; experiment: Activity of Mycobacterium tuberculosis Eis assessed as compound acetylation activity by Ellman's method
Staphylococcus aureus [11] = experiment: Antibacterial activity against Staphylococcus aureus NRS22 (USA 600) by microdilution method; format: functional; outline: as §1
Staphylococcus aureus [12] = experiment: Antibacterial activity against Staphylococcus aureus NRS385 (USA 300) by microdilution method; format: functional; outline: as §3
Escherichia coli = experiment: Antibacterial activity against Escherichia coli MC1061 by microdilution method; format: functional; outline: as §3
Enterococcus = experiment: Antibacterial activity against vancomycin-resistant Enterococcus by microdilution method; format: functional; outline: as §3
Staphylococcus aureus [13] = experiment: Antibacterial activity against Staphylococcus aureus ATCC 29213 by microdilution method; format: functional; outline: as §1
Candida albicans [14] = experiment: Antifungal activity against azole-resistant Candida albicans ATCC 64124 after 48 hrs by microbroth dilution method; format: functional; settings: ATCC 64124, 48 h; outline: as §2
Candida albicans [15] = experiment: Antifungal activity against azole-susceptible Candida albicans ATCC MYA-2310 after 48 hrs by microbroth dilution method; format: functional; settings: ATCC MYA-2310, 48 h; outline: as §2
Klebsiella pneumoniae = experiment: Antibacterial activity against Klebsiella pneumoniae ATCC 27736 by microdilution method; format: functional; outline: as §1
[16] = Cytotoxicity against human BEAS2B cells after 24 hrs by resazurin assay; format: cell-based, BEAS-2B; settings: human, beas-2b
Enterobacter cloacae = experiment: Antibacterial activity against Enterobacter cloacae ATCC 13047 by microdilution method; format: functional; outline: as §1
Candida albicans [17] = experiment: Antifungal activity against azole-resistant Candida albicans ATCC 10231 after 48 hrs by microbroth dilution method; format: functional; settings: ATCC 10231, 48 h; outline: as §2
[18] = test system: Mycolicibacterium smegmatis; experiment: Antibacterial activity against Mycobacterium smegmatis MC2 155 by microdilution method; format: functional; settings: str. MC2 155; outline: as §3
[19] = Activity of AAC(3)-4 (unknown origin) assessed as compound acetylation activity by Ellman's method
[20] = Activity of AAC(6')-1e/APH(2'')-1a (unknown origin) assessed as compound acetylation activity by Ellman's method
[21] = test system: Staphylococcus epidermidis; experiment: Antibacterial activity against Staphylococcus epidermidis ATCC 12228 by microdilution method; format: functional; outline: as §1
Staphylococcus aureus [22] = experiment: Antibacterial activity against Staphylococcus aureus NRS382 (USA 100) by microdilution method; format: functional; outline: as §1
Serratia marcescens = experiment: Activity of Serratia marcescens AAC(6')-2d assessed as compound acetylation activity by Ellman's method

CCCCCCCCSC[C@@H]1O[C@@H](O[C@@H]2[C@@H](O)[C@H](O[C@@H]3O[C@@H](CN)[C@H](O)[C@@H](O)[C@@H]3N)[C@@H](N)C[C@H]2N)[C@@H](O)[C@H](N)[C@H]1O (stereo in doubt)
MIC (Acinetobacter baumannii): > 128 µg/mL | MIC (Candida albicans [1]): > 125 µg/mL | Activity [2]: inactive | MIC (Salmonella enterica): > 128 µg/mL | MIC (Candida albicans [3]): > 125 µg/mL | MIC (Staphylococcus aureus [4]): 128 µg/mL (≈ 209 µM) | MIC (Candida albicans [5]): > 125 µg/mL | MIC (Listeria monocytogenes): 8 µg/mL (≈ 13.1 µM) | MIC (Pseudomonas aeruginosa): 64 µg/mL (≈ 105 µM) | MIC (Aspergillus nidulans): 15.6 µg/mL (≈ 25.5 µM) | Activity [6]: inactive | MIC (Bacillus subtilis): > 128 µg/mL | MIC (Candida albicans [7]): > 125 µg/mL | Activity (A549): Non-toxic | Activity [8]: Non-toxic | MIC (Staphylococcus aureus [9]): 64 µg/mL (≈ 105 µM) | Activity [10]: inactive | MIC (Staphylococcus aureus [11]): 64 µg/mL (≈ 105 µM) | MIC (Staphylococcus aureus [12]): 128 µg/mL (≈ 209 µM) | MIC (Escherichia coli): > 128 µg/mL | MIC (Enterococcus): 128 µg/mL (≈ 209 µM) | MIC (Staphylococcus aureus [13]): 64 µg/mL (≈ 105 µM) | MIC (Candida albicans [14]): > 125 µg/mL | MIC (Candida albicans [15]): > 125 µg/mL | MIC (Klebsiella pneumoniae): > 128 µg/mL | Activity [16]: Non-toxic | MIC (Enterobacter cloacae): > 128 µg/mL | MIC (Candida albicans [17]): > 125 µg/mL | MIC [18]: 64 µg/mL (≈ 105 µM) | Activity [19]: inactive | Activity [20]: inactive | MIC [21]: > 128 µg/mL | MIC (Staphylococcus aureus [22]): 128 µg/mL (≈ 209 µM) | Activity (Serratia marcescens): inactive
